ChEMBL document CHEMBL2016446, “Trivalent ultrashort lipopeptides are potent pH dependent antifungal agents” (J Med Chem, 2012)
Converted amounts (≈) assume the structure as drawn. The source made the active and inactive calls. The calls are words filed in the database; no cut-off is given here.

Legend:
Cryptococcus neoformans [1] = test: Antifungal activity against Cryptococcus neoformans ATCC MYA422 after 72 hrs at pH 5.5; type: functional; details: ATCC MYA422, 72 h
Summary of the method: (§1)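 The method followed CLSI M38-A2 (Aspergillus) or M27-A3. Medium was RPMI 1640 with 0.165 M MOPS and L-glutamine, without NaHCO3, at pH 5.5 or 7.5. Inoculum of 2 × 10^3 CFU/mL was mixed 1:1 with serial 2-fold peptide dilutions. Incubation was at 35 °C: 48 h for A. fumigatus and C. albicans, 72 h for C. neoformans. MIC was read by eye as no growth. Values are averages of duplicates.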

Candida albicans [2] = test: Antifungal activity against Candida albicans ATCC 10231 after 48 hrs at pH 5.5; type: functional; details: ATCC 10231, 48 h; summary of the method: as §1
Candida albicans [3] = test: Antifungal activity against Candida albicans ATCC 10231 after 48 hrs at pH 7.5; type: functional; details: ATCC 10231, 48 h; summary of the method: as §1
Aspergillus fumigatus [4] = test: Antifungal activity against Aspergillus fumigatus ATCC 26430 after 48 hrs at pH 7.5; type: functional; details: ATCC 26430, 48 h; summary of the method: as §1
Aspergillus fumigatus [5] = test: Antifungal activity against Aspergillus fumigatus ATCC 26430 after 48 hrs at pH 5.5; type: functional; details: ATCC 26430, 48 h; summary of the method: as §1
Cryptococcus neoformans [6] = test: Antifungal activity against Cryptococcus neoformans ATCC MYA422 after 72 hrs at pH 7.5; type: functional; details: ATCC MYA422, 72 h; summary of the method: as §1
Aspergillus fumigatus [7] = test: Induction of membrane depolarization in Aspergillus fumigatus at 1.56 to 100 uM at pH 5.5 by DiSC3(5)-based fluorescence assay; type: functional, organism-based
Summary of the method: (§2)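 A. fumigatus was pregrown 20 h at 35 °C from 2 × 10^3 CFU/mL in RPMI/MOPS (pH 7.4 or 5.5). Cells were loaded with DiSC3(5) at 0.2 μM final in sodium phosphate buffer (pH 5.5 or 7.5) for 15 min. Peptides were added at 1.56–100 μM final, and fluorescence (ex 640/em 660 nm) was read after 1 h.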

Escherichia coli [8] = test: Antibacterial activity against Escherichia coli ATCC D21 after 18 to 20 hrs at pH 7.5; type: functional, organism-based
Summary of the method: (§3)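 Broth microdilution in LB: bacterial suspension at 10^6 CFU/mL mixed 1:1 with serial 2-fold peptide dilutions, made from a 1 mg/mL aqueous stock. Strains were E. coli ATCC D21 and S. aureus ATCC 6538P. MIC was the lowest concentration with no growth after 18–20 h. Values are averages of duplicate experiments.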

Aspergillus fumigatus [9] = test: Induction of membrane damage in Aspergillus fumigatus at 1.56 to 100 uM at pH 5.5 by Sytox green-based fluorescence assay; type: functional, organism-based
Summary of the method: (§4)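 A. fumigatus at 2 × 10^3 CFU/mL in RPMI/MOPS (pH 7.4 or 5.5) was grown 20 h at 35 °C. Sytox green was added at 0.2 μM final in sodium phosphate buffer (pH 5.5 or 7.5) for 15 min. Peptides were then added at 100–1.56 μM final. Fluorescence (ex 485/em 530 nm) was read after 1 h.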

Aspergillus fumigatus [10] = test: Induction of membrane depolarization in Aspergillus fumigatus at 1.56 to 100 uM at pH 7.5 by DiSC3(5)-based fluorescence assay; type: functional, organism-based; summary of the method: as §2
Staphylococcus aureus [11] = test: Antibacterial activity against Staphylococcus aureus ATCC 6538P after 18 to 20 hrs at pH 5.5; type: functional, organism-based; summary of the method: as §3
Aspergillus fumigatus [12] = test: Induction of membrane damage in Aspergillus fumigatus at 1.56 to 100 uM at pH 7.5 by Sytox green-based fluorescence assay; type: functional, organism-based; summary of the method: as §4
Staphylococcus aureus [13] = test: Antibacterial activity against Staphylococcus aureus ATCC 6538P after 18 to 20 hrs at pH 7.5; type: functional, organism-based; summary of the method: as §3
Escherichia coli [14] = test: Antibacterial activity against Escherichia coli ATCC D21 after 18 to 20 hrs at pH 5.5; type: functional, organism-based; summary of the method: as §3
Aspergillus fumigatus [15] = test: Antifungal activity against Aspergillus fumigatus Af293 infected in immunocompromized ICR mouse assessed as survival rate at 4.5 mg/kg, at pH 5.5 it administered on day 1, 4, 7 and 11 monitored for 28 days relative to control; type: functional; details: route endotracheal
Summary of the method: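 Six-week-old female ICR mice immunocompromised with cortisone acetate (150 mg/kg in PBS/0.1% Tween 80, s.c.) 4 days before treatment, on day of first treatment, and 2 and 4 days after. A. fumigatus lung infection on day 1. Lipopeptide given i.t. at 4.5 mg/kg (50 μL, pH 5.5) on days 1, 4, 7 and 11. Controls: saline, amphotericin B 1 mg/kg i.p. Survival followed 28 days; n = 9–10.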

| MIC (Cryptococcus neoformans [1]) [µM] | MIC (Candida albicans [2]) [µM] | MIC (Candida albicans [3]) [µM] | MIC (Aspergillus fumigatus [4]) [µM] | MIC (Aspergillus fumigatus [5]) [µM] | MIC (Cryptococcus neoformans [6]) [µM] | SMILES | Activity (Aspergillus fumigatus [7]) | Activity (Escherichia coli [8]) | Activity (Aspergillus fumigatus [9]) | Activity (Aspergillus fumigatus [10]) | Activity (Staphylococcus aureus [11]) | Activity (Aspergillus fumigatus [12]) | Activity (Staphylococcus aureus [13]) | Activity (Escherichia coli [14]) | survival at 4.5 mg/kg (Aspergillus fumigatus [15]) [%] |
| --- | --- | --- | --- | --- | --- | --- | --- | --- | --- | --- | --- | --- | --- | --- | --- |
| 1.35 (≈ 1.25 µg/mL) | 2.7 (≈ 2.5 µg/mL) | 0.33 (≈ 0.305 µg/mL) | 0.17 (≈ 0.157 µg/mL) | 1 (≈ 0.924 µg/mL) | 0.17 (≈ 0.157 µg/mL) | C[C@@H]1[C@H](O)[C@@H](C)/C=C/C=C/C=C/C=C/C=C/C=C/C=C/[C@H](O[C@@H]2O[C@H](C)[C@@H](O)[C@H](N)[C@@H]2O)C[C@@H]2O[C@](O)(C[C@@H](O)C[C@@H](O)[C@H](O)CC[C@@H](O)C[C@@H](O)CC(=O)O[C@H]1C)C[C@H](O)[C@H]2C(=O)O [AMPHOTERICIN B] |  |  |  |  |  |  |  |  |  |
| > 100 | > 100 | > 100 | > 100 | > 100 | > 100 | CCCCCC(=O)N[C@@H](Cc1cnc[nH]1)C(=O)N[C@@H](Cc1cnc[nH]1)C(=O)N1CCCN(C(=O)[C@H](Cc2cnc[nH]2)NC(=O)[C@H](Cc2cnc[nH]2)NC(=O)CCCCC)Cc2cc(cc(C(N)=O)c2)CN(C(=O)[C@H](Cc2cnc[nH]2)NC(=O)[C@H](Cc2cnc[nH]2)NC(=O)CCCCC)CCC1 | inactive | inactive | inactive | inactive | inactive | inactive | inactive | inactive |  |
|  |  |  |  |  |  | CCCCCCCCCCCCCC(=O)N[C@@H](Cc1c[nH]cn1)C(=O)N[C@@H](Cc1c[nH]cn1)C(=O)N1CCCN(C(=O)[C@H](Cc2c[nH]cn2)NC(=O)[C@H](Cc2c[nH]cn2)NC(=O)CCCCCCCCCCCCC)Cc2cc(cc(C(N)=O)c2)CN(C(=O)[C@H](Cc2c[nH]cn2)NC(=O)[C@H](Cc2c[nH]cn2)NC(=O)CCCCCCCCCCCCC)CCC1 |  |  |  |  |  |  |  |  | 55 |
| 25 (≈ 47.5 µg/mL) | 100 (≈ 190 µg/mL) | > 100 | > 100 | > 100 | > 100 | CCCCCCCCCCCCCCCCCC(=O)N[C@@H](Cc1c[nH]cn1)C(=O)N[C@@H](Cc1c[nH]cn1)C(=O)N1CCCN(C(=O)[C@H](Cc2c[nH]cn2)NC(=O)[C@H](Cc2c[nH]cn2)NC(=O)CCCCCCCCCCCCCCCCC)Cc2cc(cc(C(N)=O)c2)CN(C(=O)[C@H](Cc2c[nH]cn2)NC(=O)[C@H](Cc2c[nH]cn2)NC(=O)CCCCCCCCCCCCCCCCC)CCC1 | inactive | inactive | inactive | inactive | inactive | inactive | inactive | inactive |  |
